In the library only some 1.4% were active in any assay of this set; here they are far more common.
Apaf-1 inh = inhibitors of human Apaf-1 apoptosome. reconstituted apoptosome caspase-3 activity, DEVD-Rh110 fluorescence. inhibition, % at 20 µM. hit rate 0.71% among 330,000. AID 489030; active means inhibition of at least 40% at 20 µM
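Material: reconstituted apoptosome with Apaf-1, cytochrome c, caspase-9, procaspase-3, dATP / Buffer or medium: pH 7.5 Hepes buffer with CHAPS, BSA, DTT / Also added: cytochrome c with DEVD-Rh110 / Schedule: compound with Apaf-1, dATP, procaspase-3 30 min, then 50 min reaction, room temperature / Technique: rhodamine 110 fluorescence at Ex 480/Em 540 nm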
DTT redox prof = compounds producing H2O2 with reducing agent – biochemical, NIH compound library profiling, artefact control for MLSCN library redox annotation, primary screen. DTT-dependent redox cycling H2O2, phenol red/HRP absorbance; 100% = 100 µM peroxide control, 0% = buffer. AID 878. hit rate 0.03% among 200,000. activation, % at 10 µM;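 active means activation of at least 50% relative to the plate's high and low controls in the primary single-dose screen; inactive means activation below 50%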;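 further: compound incubated with DTT at 0.8 mM final as the reducing agent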
GSTO1 inh = GSTO1 inhibition, counter-screen for RBBP9 inhibitors. recombinant GSTO1, activity-based probe fluorescence polarization. inhibition, % at 5.96 µM. AID 1974. hit rate 1.1% among 300,000;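 active means inhibition above the campaign mean inhibition plus 3 SD, cut at about 35% in these data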
Target sequence (P78417 whole entry, looked up): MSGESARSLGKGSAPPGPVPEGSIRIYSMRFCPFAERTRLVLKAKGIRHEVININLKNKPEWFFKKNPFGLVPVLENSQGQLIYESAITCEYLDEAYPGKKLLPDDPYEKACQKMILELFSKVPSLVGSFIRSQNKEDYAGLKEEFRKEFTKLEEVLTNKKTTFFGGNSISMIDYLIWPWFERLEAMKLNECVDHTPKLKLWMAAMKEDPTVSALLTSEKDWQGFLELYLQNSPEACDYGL
UBC9 SUMO inh = inhibitors of human SUMOylation (UBC9); P63279; HTRF SUMOylation assay, SAE1/SAE2 + UBC9, in vitro; inhibition, % at 35 µM; hit rate 0.36% among 290,000; in the data active means inhibition above about 50%, passing the limit was not always enough
Target sequence (P63279 whole entry, looked up): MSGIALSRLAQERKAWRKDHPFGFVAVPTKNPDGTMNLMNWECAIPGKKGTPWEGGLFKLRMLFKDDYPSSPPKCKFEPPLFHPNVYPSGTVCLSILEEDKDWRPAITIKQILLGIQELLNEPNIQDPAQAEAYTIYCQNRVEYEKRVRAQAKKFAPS
HKDC1 inhibitor = blocks human hexokinase HKDC1 activity; Q2TB90; recombinant HKDC1, G6PDH/diaphorase resazurin coupled fluorescence; inhibition, % at 20 µM; hit rate 0.16% among 340,000;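 active means inhibition above about 35% when tested at 20 µM, limit read from the data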
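Assay system: recombinant HKDC1 hexokinase; detection: coupled resazurin fluorescence, excitation 525 nm, emission 613 nm; benchmarks: DMSO-plus-enzyme-mix negative control, buffer-substituted positive control; compound dosing: single 20 µM dose; schedule: 90 min at room temperature in dark; also added: glucose plus 1 mM ATP as hexokinase substrates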
Of the large screens only hits and unclear results are named; the others gave an inactive call; ! = not confirmed by another sample.

C/C(CC(=O)N1CCN(C=O)CC1)=N\NC(=O)c1cc2ccccc2cc1O	UBC9 SUMO inh 65
COc1ccc2oc(C(=O)N3CCN(S(=O)(=O)c4c(C)c(C)cc(C)c4C)CC3)c(C)c2c1	none (no result: Apaf-1 inh, DTT redox prof, GSTO1 inh, UBC9 SUMO inh)
Cc1ccc(N2C(=O)c3ccccc3C2C(=O)c2cc(C)ccc2O)cc1 (configuration not stated)	GSTO1 inh 35.0
Cc1cccc(NC(=O)COC(=O)CN2CCCCCC2=O)c1C	none (no result: DTT redox prof, GSTO1 inh, UBC9 SUMO inh)
O=C(Cc1cc(=O)[nH][nH]1)N/N=C/C=C/c1ccccc1	Apaf-1 inh 48!, GSTO1 inh 36!
Cc1c(C(=O)Nc2ccc(F)cc2)cn2c(nc3ccccc32)c1C#N	UBC9 SUMO inh 53.0 (no result: DTT redox prof)
CC(C)CNC(=S)N(CCCO)Cc1cc2cc3c(cc2[nH]c1=O)OCO3	none (no result: DTT redox prof)
Cc1ccc(C(=O)NNC(=S)NC(=O)c2ccco2)cc1	none
COc1ccc(O[C@H]2C=C[C@@H](c3ccccc3)O[C@@H]2CO/N=C(\C)CCN2CCc3nc(-c4ccccc4)c(-c4ccccc4)cc3C2)cc1	Apaf-1 inh 48 (no result: HKDC1 inhibitor)
CC1Sc2ccc(S(=O)(=O)CCC(=O)Nc3ccccn3)cc2NC1=O (configuration not stated)	none (no result: DTT redox prof)
COc1ccc(S(=O)(=O)Nc2ccc(Oc3ccsc3C(=O)O)cc2)cc1	GSTO1 inh 35 (no result: DTT redox prof)
CCN1CCc2c(C#N)c(N3CCCCC3)nc(NCc3ccccc3)c2C1	none
Cc1ccc(NC(=O)c2c(F)cccc2Cl)cc1S(=O)(=O)N1CCOCC1	none (no result: DTT redox prof, GSTO1 inh, UBC9 SUMO inh)
Nc1c(C(=O)Nc2ccccc2F)sc2nc(-c3ccco3)ccc12	UBC9 SUMO inh 57
CC(=O)Nc1c(C)nn(-c2ccc([N+](=O)[O-])cc2)c1C	none
O=C(N[C@@H](Cc1ccccc1)C(=O)N1CCC2(CC1)NCCc1[nH]cnc12)c1cccc(F)c1	none (no result: DTT redox prof, UBC9 SUMO inh)
CCc1nn(CC(=O)NC(C)CCc2ccccc2)c(=O)c2cc3cc(F)ccc3n12 (configuration not stated)	UBC9 SUMO inh 51.0 (no result: DTT redox prof)
CC(C)(C)c1ccc(NS(=O)(=O)c2ccc(N)cc2)cc1	GSTO1 inh 35.8 (no result: DTT redox prof)
Cc1ccc(-n2nc(C)c(NC(=O)CCl)c2C)cc1	GSTO1 inh 84
Cc1ccc(C)c2[nH]c(=O)c(C(c3nnnn3Cc3ccccc3)N3CCc4ccccc4C3)cc12 (configuration not stated)	Apaf-1 inh 67
Cc1ccc(N(CC2CO2)S(=O)(=O)c2ccc(C)cc2)cc1 (configuration not stated)	GSTO1 inh 74
O=S(=O)(c1cccs1)N1CN(Cc2ccco2)c2nc3ccccc3nc21	GSTO1 inh 37.2 (no result: DTT redox prof)
O=S(=O)(NCCc1ccc(F)cc1)c1ccc(F)cc1Br	none (no result: DTT redox prof, GSTO1 inh, UBC9 SUMO inh)
COc1ccc2nc(N3CCC(O)CC3)c(C#N)cc2c1	GSTO1 inh 36
COc1ccccc1N1CCN(C(=O)c2ccc3nc(-c4ccco4)c(-c4ccco4)nc3c2)CC1	UBC9 SUMO inh 72.4
CC(=O)[C@H]1[C@H](c2cccc(Cl)c2)C(C#N)(C#N)[C@@H]2c3ccccc3C=CN21	Apaf-1 inh 56 (no result: HKDC1 inhibitor)
N#C[C@@H]1[C@@H]2C(=O)N(c3ccc4c(c3)OCCO4)C(=O)[C@@H]2C2c3ccccc3C=CN21 (some centres not stated)	Apaf-1 inh 78 (no result: HKDC1 inhibitor)
O=C(O)C1OC(Oc2cc3oc(-c4ccccc4)cc(=O)c3c(O)c2O)C(O)C(O)C1O (configuration not stated)	GSTO1 inh 37
O=C(NC(NC1CCS(=O)(=O)C1)C(=O)c1cccs1)c1ccccc1 (configuration not stated)	none
Cc1nc2ccccc2n1/N=C/c1ccc([N+](=O)[O-])o1	GSTO1 inh 37 (no result: UBC9 SUMO inh)
COc1ccc(/C=C(\C#N)C(=O)NCCc2ccccc2)cc1OCc1ccccc1	none
COc1ccc(C2CC(c3cccc(C(F)(F)F)c3)=NN2c2ccc(S(N)(=O)=O)cc2)cc1 (configuration not stated)	none (no result: DTT redox prof, GSTO1 inh, UBC9 SUMO inh)
O=C(N/N=C/c1cc(Cl)cc([N+](=O)[O-])c1O)c1ccccc1NS(=O)(=O)c1cccs1	UBC9 SUMO inh 100 (no result: DTT redox prof)
COc1ccc(/C=N/Nc2nc(N3CCCC3)nc(N3CCCC3)n2)cc1O	none
CCCCN1Cc2c(nc3cc(-c4ccco4)[nH]n3c2=O)C1=O	UBC9 SUMO inh 92 (no result: DTT redox prof)
Oc1[nH]c2ccc(Br)cc2c1N=NC(=S)N1CCOCC1	none (no result: DTT redox prof)
O=c1c2c3nc4ccccc4nc3n(-c3ccc4c(c3)OCCO4)c2ncn1C1CCCC1	HKDC1 inhibitor 47.8 (no result: DTT redox prof)
Nn1c(Cc2ccccc2)nc2cc(Cl)ccc2c1=O	none (no result: DTT redox prof)
CCOC(=O)C1Nc2ccc(C(=O)O)cc2C2C=CCC12 (configuration not stated)	none (no result: DTT redox prof)
O=S(=O)(NCCc1ccccc1F)c1cccc(S(=O)(=O)N2CCOCC2)c1	GSTO1 inh 43
